# PGC1a acetyl inh: modulators of PGC1a acetylation; U2OS PGC1a acetylation, AlphaScreen anti-acetyl-lysine; with virally co-expressed GCN5 acetyltransferase; inhibition, % at 15.6 µM; actives 0.17% (n = 350,000);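 active means every replicate shows inhibition of at least 40%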
# PglD DTNB: blocks C. jejuni PglD acetyltransferase activity. inhibition, % at 12.5 µM. actives 0.098% (n = 360,000). purified PglD enzyme, DTNB colorimetric CoA detection. AID 602405; in the data active means inhibition above about 16%, passing the limit was not always enough
# rRNA inh HTS: selective bacterial rRNA inhibition in E. coli | E. coli WT GFP vs humanized-ribosome RFP mutants, fluorescence, 24 h; active compounds read low; DMSO median 0, no signal -100 | GFP signal change (wild-type ribosome), % (concentration not given with the values) | actives 1.6% (n = 350,000) | AID 720706;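 active means significant combined selectivity score with lowered wild-type GFP, culture density cut under 30%, mutant RFP and density less affected; inactive means any of these conditions unmet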
# Vif inh: HIV Vif inhibition | inhibition, % at 7.49 µM | actives 0.35% (n = 340,000) | HEK293T cells, Vif self-association by quenched fluorescence, imaging, 24 h; in the data active means inhibition above about 50%, passing the limit was not always enough
# FGF22 binding: shifts melting point of recombinant human FGF22 | Q9HCT0 | recombinant FGF22 thermal shift, SYPRO orange fluorescence; percent of sucrose octasulfate shift, DMSO zero | activity (Tm shift, normalised), % at 9.99 µM | actives 1.5% (n = 340,000);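 active means mean Tm shift, scaled 0 neutral to 100 positive control, at about 1.3% or above, every replicate too, limit read from the data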
# Target sequence (Q9HCT0 whole entry, looked up): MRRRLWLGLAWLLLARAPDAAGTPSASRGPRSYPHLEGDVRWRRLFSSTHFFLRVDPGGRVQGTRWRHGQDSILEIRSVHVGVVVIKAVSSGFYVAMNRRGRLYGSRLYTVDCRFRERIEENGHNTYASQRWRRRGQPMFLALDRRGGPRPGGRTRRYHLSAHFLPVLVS
# Cneo AK release: causes C. neoformans cell lysis; actives 0.2% (n = 360,000); lysis activity, % at 15 µM; AID 651654; adenylate kinase release luminescence, 4 h; normalised: neutral wells 0, clomiphene wells 100;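 active means mean lysis activity across replicates of at least 80%, whatever share of replicates individually reach that level; inactive means mean lysis activity below 80%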
#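 Assay system: C. neoformans cells. Amount: yeast cell density of 5 × 10^6 cells/mL. Technique: AK luminescence. Buffer or medium: YPD. Times: static 4 h at 37 °C with compound, 1 h detection. Dosing: single-point compound dose. Read-out: lysis from increased AK signal.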
# Numbers stand for hits; . = inactive; / = no result given. A selection: hits, their analogues and other compounds. The true share with any hit is near 2.9%.
SMILES,PGC1a acetyl inh,PglD DTNB,rRNA inh HTS,Vif inh,FGF22 binding,Cneo AK release
CCOC(=O)c1[nH]c(C)c(C(=O)OC)c1C,/,/,.,.,.,/
C[C@H](CO)N1C[C@H](C)[C@@H](CN(C)C)Oc2cc(-c3ccc(F)cc3)ccc2S1(=O)=O,.,.,.,/,.,.
O=C(O)c1ccccc1Nc1ccc(OC(F)F)cc1,.,/,-16,.,.,/
CCOC(=O)C1CCCN(C(=S)Nc2ccc(Nc3ccccc3)cc2)C1 (stereo not drawn),.,.,-30,.,.,.
C[C@H](CO)N1C[C@H](C)[C@H](CN(C)S(=O)(=O)c2ccccc2)Oc2c(NC(=O)Nc3ccc(C(F)(F)F)cc3)cccc2C1=O,.,/,.,/,/,/
CC(C)C(=O)N=C1SC2CS(=O)(=O)CC2N1Cc1ccccc1 (stereo not drawn),.,/,.,55,43,.
O=C(CCCN1C(=O)C(=Cc2ccc3c(c2)OCO3)SC1=S)Nc1ccc(C(=O)O)c(O)c1,.,.,-26,/,.,.
Cc1ccc(S(=O)(=O)NC(CC(=O)OCc2ccccc2)C(=O)OCc2ccccc2)cc1 (stereo not drawn),.,.,/,.,30,.
COCC(=O)N(C)C[C@@H]1Oc2ncc(-c3ccccc3C)cc2C(=O)N([C@@H](C)CO)C[C@H]1C,.,.,.,/,.,.
O=S(=O)([N-]c1nc2ccccc2nc1-[n+]1ccccc1)c1ccc(F)cc1,/,/,.,.,44.7,/
O=C(Cn1c2[n+](c3ccc(C(F)(F)F)cc31)CCCCC2)c1ccc2c(c1)OCCO2,/,/,-38,.,.,/
COc1ccccc1CC(=O)NNC(=O)c1cccs1,.,.,.,.,44,.
COc1ccc(CCNC(=O)[C@@H](NC(=O)N2CCn3c2nc2ccccc23)C(C)C)cc1OC,.,.,.,.,.,.
COC(=O)C1=NN(C(=O)c2ccc(Br)cc2)C(O)(C(C)(C)C)C1 (stereo not drawn),/,/,-24,.,.,/
CNc1cc(NS(=O)(=O)c2ccc(N)cc2)nc(NC)n1,.,.,.,53.2,.,.
CO[C@@H]1CN(C)C(=O)c2cc(NC(=O)C3CC3)ccc2OC[C@H](C)N(Cc2nccs2)C[C@H]1C,.,.,.,/,.,.
Clc1nc(Cl)c2ncn(-c3ccccc3)c2n1,.,.,-17,.,.,.
Cc1ccc(Cc2cc(-c3ccc(C)cc3)n[nH]c2=O)cc1,.,.,.,.,.,.
COc1cccc(CN2CCN(C(=O)Nc3ccc([N+](=O)[O-])cc3)CC2)c1,/,/,.,.,43.0,/
CCCNC(=O)C/C(C)=N/NC(=O)COc1ccc(C)cc1Br,.,.,.,.,.,.
COc1ccc2c3c(n(C)c2c1)[C@@H](CO)NCC31CCN(C(=O)CC2CC2)CC1,/,/,.,/,/,/
O=C(C1CCOCC1)N1C[C@H]2[C@@H](c3ccccc31)[C@H](CO)N2Cc1ccccc1,.,.,.,/,/,.
NC(=O)c1cc(C(=O)c2cccc(Cl)c2Cl)c[nH]1,.,/,-48,.,.,/
Cc1ccc(NC(=O)COC(=O)/C=C/c2ccco2)cc1S(=O)(=O)N(C)C,/,/,/,.,/,/
CC(C)C(=O)Nc1ncc(Cc2ccc(Cl)cc2)s1,.,/,-28,.,.,/
SMILES,PGC1a acetyl inh,PglD DTNB,rRNA inh HTS,Vif inh,FGF22 binding,Cneo AK release
CCCCC(=O)NCc1ccc2c(c1)cc(C)n2C,.,.,/,67.7,/,.
O=C(C1CCCC1)N1C[C@H]2[C@@H](c3ccccc31)[C@@H](CO)N2C(=O)Cc1ccccn1,.,.,.,/,.,.
CCN(CC(=O)Nc1ccc(OC)cc1)CC(=O)Nc1cccc(C#N)c1,.,.,.,.,.,.
CN(C)Cc1cn(CC[C@H]2CC[C@@H](NS(=O)(=O)c3ccccc3)[C@@H](CO)O2)nn1,.,.,.,/,.,.
C[C@@H]1CCCCO[C@H](CN(C)S(=O)(=O)c2cn(C)cn2)[C@@H](C)CN([C@@H](C)CO)C(=O)c2cc(NC(=O)Nc3ccc(C(F)(F)F)cc3)ccc2O1,.,.,.,/,.,.
CCCS(=O)(=O)N1CCN(Cc2c[nH]c3ccccc23)CC1,.,/,.,.,43.0,/
N#Cc1ccc(-c2ccc3c(c2)[C@H]2[C@H](CCN2Cc2cncnc2)[C@H](CO)N3)cc1,.,.,.,/,/,.
Cc1c(Cl)cccc1NC(=S)N1CCN(Cc2ccc3c(c2)OCO3)CC1,.,/,.,53,.,/
CSc1ccccc1OCc1cc(C(=O)N2CCC(c3ccncc3)CC2)no1,/,.,-41,.,.,.
O=C(Cn1ncc(Cl)c(Cl)c1=O)c1ccc(Cl)cc1,85,/,/,.,/,/
C[C@@H]1CCCCO[C@H](CN(C)S(=O)(=O)c2ccc(Cl)cc2)[C@H](C)CN([C@@H](C)CO)C(=O)c2cc(NC(=O)Nc3ccccc3)ccc2O1,.,.,.,/,.,.
Cc1cc(C)nc(NS(=O)(=O)c2ccc(N)cc2)n1,.,.,/,.,.,.
Cc1cccc(S(=O)(=O)NC(=O)C2(C)CCN2C(=O)c2ccccc2CCc2ccccc2)c1 (stereo not drawn),.,.,-49.9,.,.,.
O=C(/C=C/c1ccccc1)Nc1ncn[nH]1,.,.,.,59,.,.
Cc1noc(C)c1S(=O)(=O)Nc1ccc2c(c1)C(=O)N([C@H](C)CO)C[C@H](C)[C@H](CN(C)Cc1ccc(C(=O)O)cc1)OCCCC[C@@H](C)O2,.,.,.,/,1.4,.
Cc1noc(C)c1NC(=O)N(C)C[C@H]1OCc2ccccc2-c2ccccc2C(=O)N([C@@H](C)CO)C[C@H]1C,/,/,.,/,/,/
CCCCCC(=O)Nc1nc(C)c(-c2csc(Nc3cc(OC)ccc3OC)n2)s1,.,.,.,.,43.9,.
CC(C)CC#Cc1ccc([C@@H]2[C@H]3CN(C(=O)Cc4ccccc4)CC(=O)N3[C@H]2CO)cc1,.,/,.,/,/,/
CNC(=O)C[C@H]1CC[C@H]2[C@@H](COC[C@H](O)CN2C(=O)Nc2cccc(OC)c2)O1,.,.,.,/,.,.
N/C(=N\NC(=O)c1cccc(F)c1)c1cc2ccccc2oc1=O,.,.,.,.,.,.
Cc1cc(O)c(-c2cc(C(=O)NCCc3ccc(S(N)(=O)=O)cc3)[nH]n2)cc1C,.,.,-35,.,.,.
O=C(Cc1ccccc1)N/N=C/c1ccccc1OCc1ccc(Cl)cc1,/,.,/,.,/,.
CCOc1ccc(NC(=O)Nc2cccc(C(=O)O)c2)cc1,.,/,.,.,.,/
COc1ccc([N+](=O)[O-])cc1/C=N/NC(=O)CNC(=O)c1cccc(F)c1,.,.,-23.2,.,.,.
O=C(Nc1ccccc1)c1ccc(NCCN2C(=O)CCC2=O)c([N+](=O)[O-])c1,.,/,.,.,.,/
COc1ccc(CCN(C)C(=O)c2cc(-c3ccccc3)nc3ccccc23)cc1OC,.,.,.,.,.,.
O=C(Cn1nnc(-c2cccs2)n1)NCc1cccs1,/,/,.,.,43,/
